Compound activity deposited in PubChem by Sanford-Burnham Center for Chemical Genomics.
Scp1 inh: Scp-1 (human) phosphatase inhibition; Recombinant Scp1, phosphopeptide, malachite green phosphate absorbance; inhibition, % at 20 µM; 340,000 tested, 0.88% active;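 active means inhibition above about 50% at 20 µM, limit read from the data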;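 further: plate controls were DMSO wells with enzyme for no effect and wells lacking enzyme for full effect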
Target sequence (Q9GZU7 76-261 limits assumed): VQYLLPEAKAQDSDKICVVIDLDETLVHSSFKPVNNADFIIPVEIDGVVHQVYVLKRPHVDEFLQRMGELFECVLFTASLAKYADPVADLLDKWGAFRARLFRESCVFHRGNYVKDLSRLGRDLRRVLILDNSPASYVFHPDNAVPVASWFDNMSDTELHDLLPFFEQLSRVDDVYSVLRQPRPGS
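Test system: SCP-1 phosphatase catalytic domain, residues 76-261; measured by: colorimetric phosphate reagent with accelerator and stabiliser, absorbance at 630 nm; timing: enzyme reaction 45 min at room temperature, colour 5 min, stabilisation 30 min; also added: Phosphorylated 17-residue peptide substrate; compound dosing: one concentration, 20 µM, with 1.0% DMSO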
NadD block: inhibitors of Staphylococcus aureus NadD; AID 602399; inhibition, % at 20 µM; purified NadD enzyme, colorimetric absorbance read-out; 360,000 tested, 0.78% active; in the data active means inhibition above about 26%
LMPTP block: blocks human LMPTP phosphatase; P24666; recombinant LMPTP-A, OMFP fluorogenic substrate, fluorescence intensity; inhibition, % at 20 µM; 360,000 tested, 0.22% active;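 active means compounds that cut the enzyme signal by at least half of the control window in the single-dose screen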;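 further: plate controls were DMSO wells with enzyme plus substrate for no effect and substrate without enzyme for full effect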
Target sequence (P24666 whole entry, looked up): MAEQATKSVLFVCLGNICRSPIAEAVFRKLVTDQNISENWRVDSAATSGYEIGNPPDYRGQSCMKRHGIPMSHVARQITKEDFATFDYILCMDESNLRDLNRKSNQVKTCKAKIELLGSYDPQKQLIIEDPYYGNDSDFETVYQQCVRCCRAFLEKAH
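Test system – LMPTP-A phosphatase enzyme · Quantity – 0.625 nM LMPTP-A final · Reagent – OMFP substrate, 400 µM final · Dosing – one test concentration per compound, 20 µM, with 3% DMSO overall · Timing – 50 min enzyme reaction at room temperature, protected from light · Detection – fluorescence intensity · Controls – substrate-only low control, DMSO enzyme-plus-substrate high control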
SUMO1-SIM PPI: SUMO1-SIM interaction modulation. P63165. SUMO1 binding to a labelled peptide, TR-FRET, 1 h. inhibition, % at 20 µM. 360,000 tested, 0.33% active; in the data active means inhibition above about 37%
Target sequence (P63165 whole entry, looked up): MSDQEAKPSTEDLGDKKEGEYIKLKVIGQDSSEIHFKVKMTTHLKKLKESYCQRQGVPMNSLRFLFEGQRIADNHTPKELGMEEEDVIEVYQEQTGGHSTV
STEP block: blocks human striatal-enriched tyrosine phosphatase. P54829. recombinant STEP, OMFP fluorogenic substrate, fluorescence. inhibition, % at 20 µM. 360,000 tested, 0.25% active;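 active means inhibition at 20 µM, scaled per plate between control wells, above about 37%, limit read from the data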;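 further: 0% = DMSO with enzyme and substrate and 100% = substrate only without enzyme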
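medium = Bis-Tris buffer pH 6.0, 2.5 mM DTT, 0.005% Tween 20 | test system = STEP (striatal-enriched tyrosine phosphatase) enzyme, cell-free | measure = normalized % inhibition | compound dosing = 20 µM, 1% DMSO | also added = 25 µM OMFP | schedule = reaction 20 min, ambient temperature | measured by = fluorescence read at 480 nm ex / 540 nm em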
DNMT1 inh: inhibitors of human DNMT1; P26358; DNMT1 molecular beacon, Hinp1I cleavage, fluorescence; inhibition (reported as % activation of signal), % at 10 µM; 360,000 tested, 0.83% active; AID 588458; in the data active means inhibition above about 50%
Beacon interf DR: beacon fluorescence artifact, dose response counter-screen. AID 602382. shares compounds with DNMT1 inh. 200 tested, under 10 active. IC50, µM. molecular beacon fluorescence, spectral interference counter-screen; call rule not given here
DNMT1 inh conf: DNMT1 inhibition confirmation, single concentration; shares compounds with DNMT1 inh; inhibition, % at 10 µM; 2,300 tested, 8% active; DNMT1 molecular beacon HinP1I cleavage, fluorescence;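 active means average inhibition of at least 30% in the single-concentration confirmation test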
Beacon interf: shows spectral interference in the DNMT1 beacon assay. shares compounds with DNMT1 inh. DNMT1 molecular beacon spectral interference counterscreen, fluorescence 485/520. activation (fluorescence interference), % at 10 µM. 2,300 tested, 1% active. AID 602387;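 active means activation of at least 30% at 10 µM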;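 further: DNMT1 catalytic domain with a HinP1I cleavage step and a FAM/dabcyl DNA beacon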
Starred values were filed as active, the others as inactive; . = not tested or not shown. This is a sample that favours compounds with a hit; in the whole collection about 2.4% have one here.

SMILES | Scp1 inh | NadD block | LMPTP block | SUMO1-SIM PPI | STEP block | DNMT1 inh | DNMT1 inh conf | Beacon interf | others
O=C1NN(c2ccccc2)C(=O)/C1=C/c1ccc(Sc2cccc3ccccc23)o1 | 1 | 4 | 3 | 20 | 1 | 66* | 69* | -2 | Beacon interf DR=>99
O=C(CSc1ccccn1)N1CCNC1=O | 0 | -1 | -2 | 4 | 1 | -1 | . | .
Cc1cccc(Cl)c1OCCCN1CCOCC1 | -14 | 0 | -2 | 1 | -3 | 1 | . | .
Cc1nc(C(=O)Nc2ccccc2Cl)cc2c1[nH]c1ccccc12 | 3 | 15 | -1 | -1 | 0 | 50* | 1 | 0
Cc1ccc(NC(=O)c2ccc3c(c2)C(=O)N(c2ccccc2C)C3=O)nc1 | 0 | -3 | 1 | -33 | -5 | 80* | 2 | 3
CCCCn1nnc(NC(=O)Cc2ccc(Cl)cc2)n1 | 20 | -2 | -3 | -7 | -1 | 1 | . | .
COc1ccc(/C(C)=N/Nc2ccc(C(=O)O)cc2)c(OC)c1 | -2 | 0 | -2 | 0 | -2 | 56* | 1 | 5
COc1ccc(OCc2cn(CC(=O)c3ccc(O)cc3)nn2)cc1 | -2 | 7 | 0 | 8 | 6 | 57* | 4 | -2
COc1ccc(NC(=O)c2cc(-c3ccco3)nc3ccccc23)cn1 | 67* | 16 | 14 | -5 | 4 | 49 | 2 | 0
COc1ccccc1/C=N/NC(=O)CC(=O)NCCc1ccccc1 | -1 | -4 | -2 | 4 | 2 | -2 | . | .
Cc1nn(-c2ccccc2)c2nc(-c3ccco3)cc(C(=O)O)c12 | 13 | -1 | 0 | 29 | -3 | 61* | 2 | -1
O=C(COc1ccccc1F)N1N=C(c2cccs2)CC1c1ccco1 (stereo unspecified) | 32 | -3 | 2 | -3 | 1 | 12 | . | .
CC(=O)Nc1cccc(-c2csc(C(C)(O)c3ccc(F)c(F)c3)n2)c1 (stereo unspecified) | . | -2 | -1 | 2 | -5 | -3 | . | .
CC(=O)Nc1ccc(SCC(=O)c2cc(C)ccc2C)cc1 | -6 | -1 | 0 | 3 | 0 | 86* | 8 | 6
COc1ccccc1C(=O)N/C(=C\c1cn(S(=O)(=O)N(C)C)c2ccccc12)C(=O)N1CCCCC1 | -6 | 1 | 1 | 2 | -2 | -8 | . | .
O=C(COC(=O)/C=C/c1cccc(C(F)(F)F)c1)NC(c1ccccc1)c1ccccc1 | -4 | 3 | -1 | -6 | 3 | 56* | 0 | 3
NC(=O)CC(NC(=O)Cc1cccc2ccccc12)c1ccc(NCCOc2ccccc2)c([N+](=O)[O-])c1 (stereo unspecified) | 8 | 16 | 1 | -17 | 2 | 51* | 1 | -2
CC1(C(=O)NNC(=O)c2ccc(=O)oc2)CC1Br (stereo unspecified) | 28 | 15 | -1 | 21 | 8 | 75* | 4 | 3
CCOc1ccc(NC(=O)CCCc2cc(-c3ccc(OCC)cc3)on2)cc1 | -7 | -1 | 0 | -2 | 5 | 57* | 1 | 4
O=C(OCC(=O)N1N=C(c2ccc(Cl)cc2)CC1c1ccco1)c1cccnc1 (stereo unspecified) | 17 | 25 | 10 | 9 | -1 | 81* | 3 | 3
NC(=O)Cn1ccc(O)c(Cc2ccc(Cl)cc2Cl)c1=O | -10 | 1 | 0 | -1 | 0 | 0 | . | .
CN(C=[N+](C)C)c1cccc2c1C(=O)c1ccccc1C2=O | 2 | 6 | -1 | -18 | -4 | 62* | 5 | 6
COc1ccc(CCNC(=O)c2ccc(OC)c(OC)c2)cc1OC | 0 | -1 | 0 | 11 | -3 | -3 | . | .
CC(C)(C)C(=O)c1c(N)[nH]c(C(=O)c2ccccc2)c1-c1ccc(Cl)cc1Cl | . | 3 | 1 | 5 | . | . | . | .
CCOc1ccc(C(=S)N2CCCC2)cc1 | -5 | 0 | -3 | 0 | -2 | -3 | . | .
SMILES | Scp1 inh | NadD block | LMPTP block | SUMO1-SIM PPI | STEP block | DNMT1 inh | DNMT1 inh conf | Beacon interf | others
COc1ccc(S(=O)(=O)Nc2ccc(S(=O)(=O)Nc3cc(C)nc(C)n3)cc2)cc1OC | -8 | -1 | -2 | 11 | -4 | 76* | 3 | 4
C=CCc1cccc2cc(C(=O)Nc3ccc(CC(=O)O)cc3)c(=O)oc12 | 29 | 3 | 1 | -4 | 8 | 81* | 5 | 6
CC(C)CCNC(=O)C(c1ccncc1)N(Cc1cccs1)C(=O)Cn1nnc(-c2ccc(F)cc2)n1 (stereo unspecified) | 4 | 26 | 2 | 0 | -1 | -22 | . | .
COc1ccc2nc(NC(=O)c3cccc(-c4cc5ccccc5oc4=O)c3)sc2c1 | 0 | 25 | 15 | -1 | 2 | 58* | 2 | -5
C=C1C(=O)C2=CC1CCC(=O)C1(C)CCC(OC(C)=O)C(C)(C)C1CC2O (stereo unspecified) | -5 | -2 | -1 | 6 | -3 | 1 | . | .
CC(=O)Nc1ccc(CN(C)c2c(C)nc3ccc(C(=O)N4CCN(C(C)=O)CC4)cn23)cc1 | . | 3 | -4 | -7 | -1 | 3 | . | .
CCc1nc(SCc2ccc(OCC(C)C)cc2)n[nH]1 | 0 | 2 | 0 | 2 | 0 | 2 | . | .
Cc1ccc(-c2cc(C(F)F)n3ncc(C(=O)NCc4ccco4)c3n2)cc1 | 6 | -2 | 0 | 3 | -2 | 76* | 0 | -10
O=c1[nH]c(C2CCN(S(=O)(=O)c3ccccc3F)CC2)nc2c1nnn2Cc1ccc2c(c1)OCCO2 | -5 | 23 | 6 | 4 | 2 | -4 | . | .
CN(CCNC(=O)c1cc2c(=O)n(C)c3ccccc3c2n1C)Cc1ccccc1 | -16 | 4 | 0 | 5 | 0 | 1 | . | .
COC(=O)Nc1sc2c(c1C(=O)NCc1ccco1)CCCC2 | -6 | -2 | -1 | 2 | 7 | -3 | . | .
CC(C)c1ccc(NC(=O)C(c2ccccc2)N2CCOCC2)cc1 (stereo unspecified) | -6 | 2 | 50* | 8 | -1 | 71* | 2 | 4
CCOC(=O)N1CCN(CC(O)c2c[nH]c3ccc(OC)cc23)CC1 (stereo unspecified) | -5 | -4 | 0 | -5 | 1 | 0 | . | .
O=C1N(Cc2cccc(Cl)c2)C[C@@H]2C[C@@H](c3cccn3-c3cccnc3)N3CCC[C@@]123 | 0 | 11 | 2 | 2 | 5 | 78* | 2 | 2
